CHO parental Ca: counter-screen: ATP calcium response change in parental CHO cells; parental CHO-K1, ATP-induced calcium, Fluo-8 fluorescence; inhibition, % at 5.6 µM; hit rate 0.63% among 330,000; AID 463079;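 active means inhibition above that plate's mean sample inhibition plus 3 SD, cut at about 26% in these data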
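Assay system – parental CHO cells · Reagent – ATP stimulus · Detection – intracellular calcium via Fluo-8 no-wash fluorescent dye · Evaluation – percent inhibition of ATP-evoked calcium rise, normalized to controls · Controls – ATP wells versus no-ATP DMSO wells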
TAAR1 ag: human TAAR1 agonism | Q96RJ0 | CHO RD-HGA16 TAAR1, Fluo-8 calcium fluorescence; vehicle wells 0%, saturating PEA agonist 100% | activation, % at 3 µM | hit rate 0.99% among 360,000;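 active means activation above the mean activation of all test compounds in the run plus 3 SD, cut at about 38% in these data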
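System: CHO-derived RD-HGA16 cells with stable Gα16 and human TAAR1. Times: 17-24 h plating, Fluo-8 75 min 37 °C, 30 min RT. Measured by: calcium-sensitive Fluo-8 signal, excitation 470-495, emission 515-575 nm. Read-out basis: % activation relative to PEA EC100 response. Control set: DMSO and PEA EC100. Repeats: no replicates (n 1).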
OX1R antag-1: antagonists of human orexin 1 receptor; O43613; CHO/OX1R cells, Fluo-8 calcium fluorescence, orexin A; inhibition, % at 5 µM; hit rate 0.43% among 330,000; AID 434989;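 active means inhibition above its plate's threshold, mean inhibition of all tested compounds on the plate plus 3 SD, cut at about 37% in these data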
Target sequence (O43613 whole entry, looked up): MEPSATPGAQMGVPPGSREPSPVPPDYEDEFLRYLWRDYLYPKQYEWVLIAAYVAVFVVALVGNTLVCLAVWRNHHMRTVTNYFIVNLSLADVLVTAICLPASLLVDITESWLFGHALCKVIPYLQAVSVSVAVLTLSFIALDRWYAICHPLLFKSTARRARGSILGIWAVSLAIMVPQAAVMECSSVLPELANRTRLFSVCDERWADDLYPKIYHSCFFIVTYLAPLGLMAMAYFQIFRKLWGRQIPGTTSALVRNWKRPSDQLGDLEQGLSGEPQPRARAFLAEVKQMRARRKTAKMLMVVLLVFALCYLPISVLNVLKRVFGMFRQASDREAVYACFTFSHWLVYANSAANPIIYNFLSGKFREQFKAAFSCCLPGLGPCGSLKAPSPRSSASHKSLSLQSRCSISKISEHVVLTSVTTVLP
GPR7 antagonist: antagonists of human GPR7 (neuropeptides B/W receptor 1); P48145; GPR7-expressing cells, fluorescence antagonist assay; inhibition, % at 4.4 µM; hit rate 1.1% among 290,000; in the data active means inhibition above about 16%, passing the limit was not always enough;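 further: cells stimulated with the agonist NPW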
Target sequence (P48145 whole entry, looked up): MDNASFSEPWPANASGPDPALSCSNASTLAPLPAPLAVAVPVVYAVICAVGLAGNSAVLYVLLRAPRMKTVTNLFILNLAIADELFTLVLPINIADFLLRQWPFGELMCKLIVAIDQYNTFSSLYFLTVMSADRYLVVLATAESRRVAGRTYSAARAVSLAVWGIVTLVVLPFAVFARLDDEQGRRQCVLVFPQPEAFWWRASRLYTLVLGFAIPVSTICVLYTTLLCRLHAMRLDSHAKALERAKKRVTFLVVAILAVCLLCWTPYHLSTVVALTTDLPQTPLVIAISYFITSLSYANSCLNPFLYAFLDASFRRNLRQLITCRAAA
OX1R antag-2: OX1R (human) antagonism; AID 485270; inhibition, % at 6.6 µM; O43613; hit rate 1.8% among 330,000; OX1R-expressing cells, FRET antagonist read-out; in the data active means inhibition mostly above about 38%, no sharp cut-off; inactive means mostly below about 40%
TAAR1 antag: human TAAR1 antagonism; hit rate 1.5% among 360,000; CHO RD-HGA16 TAAR1, Fluo-8 calcium fluorescence, antagonist; AID 624466; inhibition, % at 3 µM;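 active means inhibition above a per-plate cutoff, the mean inhibition of test compounds on that plate plus 3 SD, cut at about 49% in these data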
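Test system: CHO RD-HGA16 cells bearing hTAAR1 | Reagent: β-PEA, EC80 | Compound dosing: 3 µM, single point | Schedule: Dye loading 75 min at 37 °C, then 30 min room temperature | Signal: Calcium fluorescence with Fluo-8 | Evaluation: Percent inhibition of PEA-evoked calcium signal, max/basal emission ratio | Control set: DMSO-only wells and EC80 β-PEA-stimulated wells | Repeats: Singlicate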
TAAR1 ag confirm: human TAAR1 agonism, confirmed | shares compounds with TAAR1 ag | CHO RD-HGA16 TAAR1, Fluo-8 calcium fluorescence; scaled: DMSO 0%, maximal phenethylamine 100% | activation, % at 3 µM | hit rate 82% among 2,400;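 active means activation above a cutoff set at the run's mean compound activation plus 3 SD, cut at about 39% in these data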
Ga16 nonsel ag: nonselective agonism, TAAR1 counter-screen | hit rate 50% among 2,400 | shares compounds with TAAR1 ag | activation, % at 3 µM | CHO-Ga16 parental, Fluo-8 calcium fluorescence; normalized to maximal ATP response, DMSO zero;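 active means activation above the run cutoff, the mean activation over all tested wells plus 3 SD, cut at about 12% in these data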
TAAR1 desensitize: TAAR1 response desensitization, agonist counter-screen; inhibition, % at 3 µM; AID 651951; CHO RD-HGA16 hTAAR1, Fluo-8 calcium, beta-PEA response inhibition; shares compounds with TAAR1 ag; hit rate 46% among 2,400;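 active means inhibition above the run cutoff, the mean inhibition of all test compounds plus 3 SD, cut at about 49% in these data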;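 further: beta-PEA stimulus applied at its EC80; loss of beta-PEA calcium signal after compound pretreatment read as receptor desensitization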
Ga16 nonsel ant: nonselective Ga16 antagonism, counter-screen; shares compounds with TAAR1 ag; CHO-Ga16 ATP-induced calcium, Fluo-8 fluorescence; inhibition, % at 3 µM; hit rate 39% among 2,400; AID 651952;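 active means inhibition above the plate's mean compound inhibition plus 3 SD, computed per plate, cut at about 22% in these data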
A number is an active result; n = inactive; x = not tested or not shown. An excerpt weighted towards active compounds, which were near 4.6% of everything screened.

SMILES | CHO parental Ca | TAAR1 ag | OX1R antag-1 | GPR7 antagonist | OX1R antag-2 | TAAR1 antag | TAAR1 ag confirm | Ga16 nonsel ag | TAAR1 desensitize | Ga16 nonsel ant
Cc1ccccc1NC(=O)N1CCc2ccccc2C1 | n | 84 | n | n | n | n | 63 | n | n | n
O=C(/C=C/c1ccc(Cl)cc1)Nc1ccc(N2CCOCC2)cc1 | n | n | n | n | n | n | x | x | x | x
CCOC(=O)c1c(NC(=O)Nc2ccccc2)sc(C)c1C | n | n | n | n | n | n | x | x | x | x
Cc1cc(C)cc(NC(=O)C(OC(=O)c2cc[n+]([O-])cc2)c2ccccc2)c1 (stereo not given) | n | n | n | x | n | n | x | x | x | x
O=C(O)c1ccc(-c2nc(-c3ccccc3Cl)cs2)cc1 | n | 49 | n | n | n | n | n | 19 | n | n
Cc1ccc(NC(=O)COc2cccc3ccc(C)nc23)c(Br)c1 | n | 86.8 | n | n | n | 89.5 | n | n | n | 22.0
O=C(Cc1ccc([N+](=O)[O-])cc1)N1CCc2ccccc2C1 | n | 55 | n | n | n | n | 74 | n | n | n
Cc1nn(-c2ccc(Cl)cc2)c(=O)c2ccccc12 | n | n | n | n | n | n | x | x | x | x
CCOc1cccc(-c2c(C(=O)N/N=C(\C)c3cccs3)nnn2-c2nonc2N)c1 | n | 132.0 | n | n | n | 88.2 | 134.1 | 98.1 | 96.6 | 69.8
CCOc1ccc(NC(=O)C2CCCN(S(=O)(=O)c3ccc4c(c3)CC(C)N4C(C)=O)C2)cc1 (stereo not given) | n | n | n | n | n | n | x | x | x | x
O=C(COc1ccc2ccccc2c1)Nc1cccnc1Cl | n | n | n | n | n | n | x | x | x | x
NC(=O)c1ccc(SCC(=O)OCC(=O)NCC2CCCCC2)c([N+](=O)[O-])c1 | n | n | n | x | n | n | x | x | x | x
OC(CNC1CCCc2ccccc21)COc1ccc2ccccc2c1 (stereo not given) | n | 69 | n | n | n | n | 100 | 28 | 70 | 31
C[C@H]1CN([C@@H](C)CO)C(=O)CCCn2nncc2CO[C@H]1CN(C)S(=O)(=O)c1ccc(C#N)cc1 | x | n | x | x | x | n | x | x | x | x
CC(Sc1nnc2n1CCCCC2)C(=O)Nc1ccccc1[N+](=O)[O-] (stereo not given) | n | n | n | x | n | n | x | x | x | x
CC(Cc1cccs1)NC(=O)Nc1ccc(F)cc1 (stereo not given) | n | 49 | n | n | n | n | 82 | n | n | n
COc1ccc(CC(=O)Nc2ccc(S(=O)(=O)N(C)C3CCN(C)CC3)cc2)cc1 | n | n | n | x | n | n | x | x | x | x
O=[N+]([O-])c1ccccc1NC(=S)N/N=C/c1ccc(O)c(O)c1 | n | 52 | n | n | n | n | 84 | n | 56 | n
O=[N+]([O-])c1ccc(Nc2ccccc2O)c2nonc12 | x | n | x | n | x | n | x | x | x | x
COc1ccc(S(=O)(=O)N2CCC(C(=O)N3CCc4ccccc4C3)CC2)cc1C | n | 52 | n | n | n | n | 76 | n | n | n
C=CCNc1nc(C(F)(F)F)nc2c1nnn2Cc1ccccc1Cl | n | 50 | n | n | n | n | 54 | 35 | n | n
Fc1ccc(C2N(c3ccccc3)C(=S)N3CCCN23)cc1 (stereo not given) | n | n | n | n | n | n | x | x | x | x
CCOC(=O)C(C(=O)OCC)c1cc(Br)c2noc3c2c1C(=O)c1ccccc1-3 | 39 | 59 | n | n | n | 73 | 66 | 62 | 87 | 85
CN(N=O)c1ccc(CC2CCc3ccccc32)cc1 (stereo not given) | x | n | x | x | x | n | x | x | x | x
CCCOc1ccc(-c2c(C(=O)N/N=C/c3ccncc3)nnn2-c2nonc2N)cc1 | n | 46.6 | n | n | n | n | n | 12.1 | n | n
SMILES | CHO parental Ca | TAAR1 ag | OX1R antag-1 | GPR7 antagonist | OX1R antag-2 | TAAR1 antag | TAAR1 ag confirm | Ga16 nonsel ag | TAAR1 desensitize | Ga16 nonsel ant
Cn1cccc1/C=C1\CCC/C(=C\c2cccn2C)C1=O | 70 | 165 | 93 | n | n | 88 | n | 36 | n | 46
CCOc1cccc(/C=N/NC(=S)Nc2ccccc2[N+](=O)[O-])c1O | n | n | n | n | n | n | x | x | x | x
Cn1cc(CN2CCCC(C(=O)c3nccn3C)C2)c(-c2cccc(Cl)c2)n1 (stereo not given) | n | n | n | n | n | n | x | x | x | x
CN(C1CCCCC1)S(=O)(=O)c1ccc(C(=O)Nc2sc3c(c2C(N)=O)CC(C)(C)NC3(C)C)cc1 | n | 85 | n | n | n | n | 58 | 39 | n | 35
O=C(Nc1ccc(Cl)cc1)Nc1ccc(N2CCOCC2)cc1 | n | 66 | n | n | n | 79 | 49 | 13 | 49 | 22
CCCCNc1ccc2c3c(cccc13)C(=O)N(CCCC)C2=O | x | 498 | x | 37 | x | 108 | 182 | 288 | 90 | 95
CCc1c(C(=O)NCCc2cccc(C)c2)[nH]c(C)c1C(C)=O | n | 68 | n | n | n | n | 53 | n | n | 24
Cc1ccc(NC(=O)c2ccc3nsnc3c2)c(Cl)c1 | n | 57.1 | n | n | n | n | n | n | n | n
CN(C)CCCN(C(=O)c1ccc(S(=O)(=O)N(C)C2CCCCC2)cc1)c1nc2ccc(F)cc2s1 | n | 47 | n | n | n | n | 49 | 22 | 49 | 32
FC(F)(F)c1cc(C(F)(F)F)c2ccc(N3CCN(c4ccc(Cl)cc4)CC3)nc2n1 | n | n | n | n | n | n | x | x | x | x
CC(C)c1ccc(CNC(=O)C(=O)Nc2nccs2)cc1 | n | n | n | n | n | n | x | x | x | x
CCOc1cccc(-c2c(C(=O)N/N=C/c3ccc(Br)cc3)nnn2-c2nonc2N)c1 | n | 101.6 | n | n | n | n | 97.2 | 81.9 | 57.8 | 47.9
COc1ccccc1C(=O)NNC(=S)NC(=O)c1sc2ccccc2c1Cl | n | 145 | n | n | n | 80 | 140 | 118 | 106 | 94
O=C(O)C1C2C=CC(C2)C1C(=O)NCCc1ccncc1 (stereo not given) | n | n | n | n | n | n | x | x | x | x
CCOc1ccc(NC(=O)CN(C)C(=O)c2ccc(OCC(=O)N3CCOCC3)c(OC)c2)cc1OCC | x | n | x | x | x | n | x | x | x | x
CCOC(=O)c1ccc(NC(=O)N2CCc3ccccc3C2)cc1 | n | 63 | n | n | n | n | 48 | 12 | 49 | 24
O=C1C(Oc2ccccc2)C(c2cccs2)N1Cc1ccc2c(c1)OCO2 (stereo not given) | n | n | n | n | n | n | x | x | x | x
O=Cc1s/c(=N\S(=O)(=O)c2ccccc2)n(CCCCl)c1Cl | x | n | x | n | x | n | x | x | x | x
